According to ChEMBL document CHEMBL5370587, “Fungal Anthraquinone Photoantimicrobials Challenge the Dogma of Cationic Photosensitizers” (J Nat Prod, 2023):

Legend:
[1] = system: A549; assay: Phototoxicity against human A549 cells assessed as reduction in cell growth preincubated with compound for 24 hrs under dark condition and measured after 48 hrs by SRB assay; assay type: functional, cell-based; conditions: A549, light or radiation study
How it was run: (§1)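 Dark control plate processed the same way: cells (A549 2000, AGS 2500, T24 1500 per well) in Opti-MEM with 2.4% FCS, dosed at 25.0−0.3 μM 24 h after seeding. Medium renewed after 24 h, then 48 h further at 37 °C, 5% CO2 without light. SRB read-out at 540 nm after TCA fixation. EC50 with 95% CI from variable-slope fit.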

[2] = system: Candida albicans; assay: Antifungal activity against Candida albicans 501670 assessed as reduction in microbial growth preincubated for 60 mins under dark condition followed by 478 nm light irradiation and measured after 20 to 24 hrs by RPMI-1640 based dilution assay; conditions: Candida albicans, 501670, light or radiation study
[3] = system: Candida albicans; assay: Antifungal activity against Candida albicans 501670 assessed as reduction in microbial growth preincubated for 60 mins under dark condition followed by 530 nm light irradiation and measured after 20 to 24 hrs by RPMI-1640 based dilution assay; conditions: Candida albicans, 501670, light or radiation study
[4] = system: T-24; assay: Phototoxicity against human T24 cells assessed as reduction in cell growth preincubated with compound for 24 hrs followed by blue light irradiation at 468 nm for 7 mins 30 sec and measured after 48 hrs by SRB assay; assay type: functional, cell-based; conditions: T-24, light or radiation study
How it was run: (§2)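 Cells (A549 2000, AGS 2500, T24 1500 per well) seeded in Opti-MEM with 2.4% FCS. After 24 h, treated with 25.0−0.3 μM (six levels). After another 24 h, medium was replaced and cells got blue light (468±27 nm, 9.3 J/cm²). Held 48 h at 37 °C, 5% CO2, then TCA-fixed and SRB-stained, read at 540 nm. EC50 from variable-slope fit with 95% CI.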

[5] = system: AGS; assay: Phototoxicity against human AGS cells assessed as reduction in cell growth preincubated with compound for 24 hrs under dark condition and measured after 48 hrs by SRB assay; assay type: functional, cell-based; conditions: light or radiation study; how it was run: as §1
[6] = system: Escherichia coli; assay: Antibacterial activity against Escherichia coli DSM1103 assessed as reduction in microbial growth preincubated for 60 mins under dark condition followed by 428 nm light irradiation and measured after 20 to 24 hrs by muller hinton broth based dilution assay; assay type: functional; conditions: DSM1103, light or radiation study, time 21-25 hrs
How it was run: (§3)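 PhotoMIC (modified EUCAST broth microdilution): 0.5 McFarland suspensions diluted 1:50 in Mueller-Hinton broth (bacteria, 2–8 × 10⁵ CFU/mL) or 1:10 in double-strength RPMI-1640 (yeast, 0.5–2.5 × 10⁵ CFU/mL); ≥10 concentrations, biological triplicates; 60 min dark preincubation, then 30 J/cm² irradiation or dark duplicate plate; 37 °C, 20–24 h; turbidity versus growth control, blanks subtracted.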

[7] = system: AGS; assay: Phototoxicity against human AGS cells assessed as reduction in cell growth preincubated with compound for 24 hrs followed by blue light irradiation at 468 nm for 7 mins 30 sec and measured after 48 hrs by SRB assay; assay type: functional, cell-based; conditions: light or radiation study; how it was run: as §2
[8] = system: A549; assay: Photo index, ratio of EC50 for human A549 cells killed in the absence of light to EC50 for human A549 cells killed after irradiation; assay type: functional
How it was run: (§4)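 SRB assay: cells seeded in Opti-MEM with 2.4% FCS, treated 24 h later with 0.3–25.0 μM, medium replaced after 24 h. Duplicate plates were irradiated with blue light (468 nm, 9.3 J/cm²) or green light (519 nm, 30.0 J/cm²), or kept dark, then held 48 h at 37 °C, 5% CO₂. EC50 from Hill fit; photoindex = EC50 dark / EC50 irradiated.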

[9] = system: Staphylococcus aureus; assay: Antibacterial activity against Staphylococcus aureus DSM1104 assessed as reduction in microbial growth preincubated for 60 mins under dark condition followed by 478 nm light irradiation and measured after 20 to 24 hrs by muller hinton broth based dilution assay; assay type: functional; conditions: DSM1104, light or radiation study, time 21-25 hrs; how it was run: as §3
[10] = system: A549; assay: Phototoxicity against human A549 cells assessed as reduction in cell growth preincubated with compound for 24 hrs followed by green light irradiation at 519 nm for 22 mins 23 sec and measured after 48 hrs by SRB assay; assay type: functional, cell-based; conditions: A549, light or radiation study
How it was run: (§5)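 Cells (A549 2000, AGS 2500, T24 1500 per well) seeded in Opti-MEM with 2.4% FCS and dosed 24 h later at six concentrations, 25.0−0.3 μM. After a further 24 h, fresh medium was added and cells got green light (519±33 nm, 30.0 J/cm²). Then 48 h at 37 °C, 5% CO2. Read-out by TCA fixation, SRB stain and absorbance at 540 nm. EC50 from Hill fit with 95% CI.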

[11] = system: T-24; assay: Phototoxicity against human T24 cells assessed as reduction in cell growth preincubated with compound for 24 hrs under dark condition and measured after 48 hrs by SRB assay; assay type: functional, cell-based; conditions: T-24, light or radiation study; how it was run: as §1
[12] = system: Staphylococcus aureus; assay: Antibacterial activity against Staphylococcus aureus DSM1104 assessed as reduction in microbial growth preincubated for 60 mins under dark condition followed by 428 nm light irradiation and measured after 20 to 24 hrs by muller hinton broth based dilution assay; assay type: functional; conditions: DSM1104, light or radiation study, time 21-25 hrs; how it was run: as §3
[13] = system: AGS; assay: Phototoxicity against human AGS cells assessed as reduction in cell growth preincubated with compound for 24 hrs followed by green light irradiation at 519 nm for 22 mins 23 sec and measured after 48 hrs by SRB assay; assay type: functional, cell-based; conditions: light or radiation study; how it was run: as §5
[14] = system: Candida albicans; assay: Antifungal activity against Candida albicans 501670 assessed as reduction in microbial growth preincubated for 60 mins under dark condition followed by 428 nm light irradiation and measured after 20 to 24 hrs by RPMI-1640 based dilution assay; conditions: Candida albicans, 501670, light or radiation study
[15] = system: Staphylococcus aureus; assay: Antibacterial activity against Staphylococcus aureus DSM1104 assessed as reduction in microbial growth preincubated for 60 mins under dark condition and measured after 20 to 24 hrs at room temperature by muller hinton broth based dilution assay; assay type: functional; conditions: time 20-24 hrs
How it was run: (§6)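 Bacteria grown overnight at 37 °C for 15−18 h in the dark, then set to 0.5 McFarland (read at 600 nm) and diluted 1:50 in Müller-Hinton broth to (2–8) × 10⁵ CFU/mL. Dark plate held at room temperature, then incubated at 37 °C. After 20−24 h, turbidity was read against the untreated growth control, with blanks subtracted. Compounds tested at ≥10 concentrations in biological triplicate.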

[16] = system: T-24; assay: Phototoxicity against human T24 cells assessed as reduction in cell growth preincubated with compound for 24 hrs followed by green light irradiation at 519 nm for 22 mins 23 sec and measured after 48 hrs by SRB assay; assay type: functional, cell-based; conditions: T-24, light or radiation study; how it was run: as §5
[17] = system: T-24; assay: Photo index, ratio of EC50 for human T24 cells killed in the absence of light to EC50 for human T24 cells killed after irradiation; assay type: functional; how it was run: as §4
[18] = system: Candida albicans; assay: Antifungal activity against Candida albicans 501670 assessed as reduction in microbial growth preincubated for 60 mins under dark condition and measured after 20 to 24 hrs at room temperature by RPMI-1640 based dilution assay
[19] = system: Staphylococcus aureus; assay: Antibacterial activity against Staphylococcus aureus DSM1104 assessed as reduction in microbial growth preincubated for 60 mins under dark condition followed by 530 nm light irradiation and measured after 20 to 24 hrs by muller hinton broth based dilution assay; assay type: functional; conditions: DSM1104, light or radiation study, time 21-25 hrs; how it was run: as §3
[20] = system: A549; assay: Phototoxicity against human A549 cells assessed as reduction in cell growth preincubated with compound for 24 hrs followed by blue light irradiation at 468 nm for 7 mins 30 sec and measured after 48 hrs by SRB assay; assay type: functional, cell-based; conditions: A549, light or radiation study; how it was run: as §2
[21] = system: Escherichia coli; assay: Antibacterial activity against Escherichia coli DSM1103 assessed as reduction in microbial growth preincubated for 60 mins under dark condition and measured after 20 to 24 hrs at room temperature by muller hinton broth based dilution assay; assay type: functional; conditions: time 20-24 hrs; how it was run: as §6
[22] = system: Staphylococcus aureus; assay: Antibacterial activity against Staphylococcus aureus DSM1104 assessed as reduction in microbial growth preincubated for 60 mins under dark condition followed by 428 to 530 nm light irradiation and measured after 20 to 24 hrs by muller hinton broth based dilution assay; assay type: functional; conditions: DSM1104, light or radiation study, time 21-25 hrs
How it was run: (§7)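 Bacterial inoculum set to 0.5 McFarland (600 nm) and diluted 1:50 in Müller-Hinton broth to (2–8) × 10⁵ CFU/mL. After 60 min dark preincubation the plate received H = 30 J/cm² from LED panels (468±27, 519±33, 478±22 or 523±33 nm). Incubated at 37 °C in the dark for 20−24 h. Turbidity read against growth control, blanks subtracted. ≥10 concentrations, biological triplicate.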

[23] = system: Candida albicans; assay: Antifungal activity against Candida albicans 501670 assessed as reduction in microbial growth preincubated for 60 mins under dark condition followed by 428 to 530 nm light irradiation and measured after 20 to 24 hrs by muller hinton broth based dilution assay; assay type: functional; conditions: Candida albicans, 501670, light or radiation study; in the assay text read “RPMI-1640” for “muller hinton broth”; time 21-25 hrs
How it was run: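 Yeast set to 0.5 McFarland (530 nm), diluted 1:10 in double-strength RPMI-1640 to (0.5−2.5) × 10⁵ CFU/mL. Irradiated at H = 30 J/cm² after 60 min dark preincubation, then kept dark at 37 °C for 20−24 h. Growth inhibition by turbidity versus growth control, blanks subtracted. ≥10 concentrations in biological triplicate.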

[24] = system: Escherichia coli; assay: Antibacterial activity against Escherichia coli DSM1103 assessed as reduction in microbial growth preincubated for 60 mins under dark condition followed by 428 to 530 nm light irradiation and measured after 20 to 24 hrs by muller hinton broth based dilution assay; assay type: functional; conditions: DSM1103, light or radiation study, time 21-25 hrs; how it was run: as §7

MIC [15]	MIC [18]	MIC [21]	MIC [22]	MIC [23]	MIC [24]	Compound	EC50 [1]	EC50 [4]	EC50 [5]	EC50 [7]	EC50 [10]	EC50 [11]	EC50 [13]	EC50 [16]	EC50 [20]	other results
> 79 µM	> 79 µM					COc1c(O)c(O)c2c(c1O)C(=O)c1cc(C)cc(O)c1C2=O	> 25 µM	> 25 µM	> 25 µM	> 25 µM	16.2 µM	24.7 µM	> 25 µM	11.6 µM	> 25 µM	MIC [2]: 19.7 µM; MIC [3]: 39.5 µM; MIC [6]: > 79 µM; Ratio EC50 [8]: >1.5; MIC [9]: 4.74 µM; MIC [12]: 39.5 µM; MIC [14]: 39.5 µM; Ratio EC50 [17]: 2.1; MIC [19]: 2.37 µM
> 115 µM	> 115 µM	> 115 µM	> 115 µM	> 115 µM	> 115 µM	Cc1cc(O[C@@H]2O[C@H](CO)[C@@H](O)[C@H](O)[C@H]2O)c2c(c1)C(=O)c1cc(O)cc(O)c1C2=O	> 25 µM	> 25 µM	> 25 µM	> 25 µM		> 25 µM			> 25 µM	
> 84 µM	> 84 µM	> 84 µM	> 84 µM	> 84 µM	> 84 µM	Cc1cc(O[C@@H]2O[C@H](CO)[C@@H](O)[C@H](O)[C@H]2O)c2c(c1)C(=O)c1cc(O[C@@H]3O[C@H](CO)[C@@H](O)[C@H](O)[C@H]3O)cc(O)c1C2=O	> 25 µM	> 25 µM	> 25 µM	> 25 µM		> 25 µM			> 25 µM	
> 105 µM	> 105 µM	> 105 µM	> 105 µM	> 105 µM	> 105 µM	COc1c(O)c(O)c2c(c1O)C(=O)c1cc(C)cc(O[C@@H]3O[C@H](CO)[C@@H](O)[C@H](O)[C@H]3O)c1C2=O	> 25 µM	> 25 µM	> 25 µM	> 25 µM	> 25 µM	> 25 µM	> 25 µM	> 25 µM	> 25 µM	
